JMJD2C inh = inhibitors of human GASC-1 (JMJD2C) demethylase | Q9H3R0 | 330,000 compounds, 0.069% hits | GST-JMJD2C(1-420) H3K9me3 demethylation, DELFIA europium | inhibition, % at 2.35 µM;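 active means more than half of a compound's replicate wells show inhibition beyond 50%, single wells judged on their own value; inconclusive means some, but no more than half, of replicates pass 50% inhibition; inactive means no replicate passes 50% inhibition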;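 further: signal counts dimethyl H3K9 product captured on neutravidin plate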
SR-BI uptake up = SR-BI HDL lipid transfer activation; CHO ldlA[mSR-BI] cells, DiI-HDL uptake fluorescence, 3 h; 100 = double the neutral-control signal; activation, % at 12.5 µM; 320,000 compounds, 0.096% hits; AID 504775;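 active means mean replicate activation of at least 60% and every replicate at or above 60%; inconclusive means mean or all-replicate condition met, but not both; inactive means mean below 60% and not all replicates reaching 60%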
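Test system: SR-BI-overexpressing, LDLR-lacking CHO cells; Also added: labelled HDL, 10 µg/mL; Measured by: bottom-read cell fluorescence after medium removal, ex 550/em 595 nm; Timing: 3 h uptake period with compound, 37 °C; Buffer or medium: F12, 0.5% BSA, 25 mM HEPES; Doses: single compound concentration, delivered by pin transfer.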
FXN GAA850 act = activators of GAA850 frataxin (FXN) promoter; HEK293 lucGAA850 FXN promoter luciferase reporter, 24 h; percent of 10 µM SAHA response; activation, % at 6 µM; AID 540364; 360,000 compounds, 0.56% hits;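 active means activation above the average of all compounds screened plus 3 SD, cutoff fixed separately per campaign, cut at about 7.5% in these data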
SR-BI HDL uptake = blocks mouse SR-BI lipid uptake from DiI-HDL | ldlA[mSR-BI] CHO cells, DiI-HDL uptake fluorescence, 3 h | inhibition, % at 12.5 µM | 320,000 compounds, 0.96% hits | AID 488896;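 active means mean replicate inhibition of at least 70% and a set share of replicates each scoring 70 or more; inconclusive means meets just one of the two criteria; inactive means fails both criteria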
Target sequence (Q61009 whole entry, looked up): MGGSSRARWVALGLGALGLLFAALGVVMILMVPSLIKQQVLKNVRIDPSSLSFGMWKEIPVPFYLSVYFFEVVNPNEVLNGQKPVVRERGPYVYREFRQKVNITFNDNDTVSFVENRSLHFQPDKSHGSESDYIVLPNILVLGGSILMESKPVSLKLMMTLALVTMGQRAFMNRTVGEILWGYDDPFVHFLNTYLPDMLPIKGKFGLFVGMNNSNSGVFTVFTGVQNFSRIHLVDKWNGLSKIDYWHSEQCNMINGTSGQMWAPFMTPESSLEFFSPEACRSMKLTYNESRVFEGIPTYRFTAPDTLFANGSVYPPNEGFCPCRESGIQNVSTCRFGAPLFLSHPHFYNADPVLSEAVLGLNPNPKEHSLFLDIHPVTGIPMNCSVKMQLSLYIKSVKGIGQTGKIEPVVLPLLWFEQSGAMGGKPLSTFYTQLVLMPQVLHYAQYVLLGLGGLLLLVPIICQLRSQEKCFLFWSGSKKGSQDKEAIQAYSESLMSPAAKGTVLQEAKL
AHR activator = activates the human aryl hydrocarbon receptor; P35869; AHR-responsive luciferase reporter cells, luminescence; activation, % at 5 µM; 320,000 compounds, 2.5% hits; in the data active means activation above about 47%
Of the large screens only hits and unclear results are named; the others gave an inactive call. Shown are actives, neighbours in structure and some others; about 3.7% of the full set was active somewhere.

O=C(NCCNC(=O)c1ccc(Br)o1)c1cccnc1	none
C[C@H]1CN([C@@H](C)CO)C(=O)Cc2cc(NS(C)(=O)=O)ccc2O[C@@H]1CN(C)Cc1ccc(Cl)c(Cl)c1	none (no result: JMJD2C inh)
COc1cccc(NC(=O)c2cc([N+](=O)[O-])ccc2NCc2cccnc2)c1	AHR activator 66.3
N=C1/C(=C/c2cccn2CCOc2ccccc2)C(=O)N=C2SC=C(c3ccccc3)N12	SR-BI HDL uptake 75
CCc1nc(Nc2ccc3c(c2)OCO3)c2oc3ccccc3c2n1	AHR activator 95.5
CC(C)N1CC(C(=O)Nc2ccc(Br)c(Cl)c2)CC1=O (stereo not drawn)	JMJD2C inh 69.5
NC(=S)N/N=C\c1ccccc1OCc1ccccc1	none
Cc1cccc(N=C2NC(=O)/C(=C3/C(=O)N(C)c4ccccc43)S2)c1C	AHR activator 68.2
CCC(C)Sc1ccc([C@H]2N[C@@](CC(C)C)(C(=O)OC)[C@H]3C(=O)N(C)C(=O)[C@@H]23)cc1 (stereo partly drawn)	JMJD2C inh inconclusive, SR-BI HDL uptake 79
CN(Cc1cccnc1)Cc1cn(Cc2ccccc2)nc1-c1ccc2c(c1)OCO2	none
C[C@@H]1CN([C@H](C)CO)C(=O)CCCn2nncc2CO[C@H]1CN(C)S(=O)(=O)c1ccc(-n2cccn2)cc1	none (no result: JMJD2C inh, SR-BI uptake up, SR-BI HDL uptake, AHR activator)
O=C(Nc1cccnc1)/C(N=Nc1ccc(Cl)c(C(F)(F)F)c1)=C(\O)c1ccccc1	SR-BI HDL uptake 77.4
CC(C)(C)C(=O)/C=C/c1ccc(Oc2ccccc2)cc1	none (no result: AHR activator)
Cc1ccc(C(=O)N/N=c2\oc3ccccc3cc2C(N)=O)cc1	none
CCOc1ccc(NC(=S)Nc2cc(-c3ccccc3)[nH]n2)cc1	AHR activator 77.6
O=[N+]([O-])c1cccnc1-n1cnc2ccccc21	none
COc1ccccc1/C=N/NC(=O)c1ccc(Br)cc1	none
CCN(CC)S(=O)(=O)c1cccc(C(=O)Nc2cc(C)cc(C)c2)c1	SR-BI HDL uptake 76.7
COc1ccc(-c2cccc(NC(=O)c3ccc4c(c3)OCO4)c2)nn1	AHR activator 65
Cc1nc(C(=O)N2CCCC(Nc3ccc(C)c(C)c3)C2)cs1 (stereo not drawn)	none (no result: AHR activator)
CCc1ccc(NC(=O)CC2C(=O)N(c3cccc(OC)c3)C(=O)N2CCOC)cc1 (stereo not drawn)	SR-BI uptake up 310.1
COc1cc(N/N=C/c2ccccc2O)ncn1	none
CCOc1cc(C(=O)N=c2sccn2C)cc(Br)c1OC	AHR activator 55
COC(=O)c1ccccc1NC(=O)Cn1cnc2cc(C)c(C)cc21	none
CCN=C1SC(CC(=O)Nc2ccccc2OCC)C(=O)N1CC (stereo not drawn)	none
CCCCCCC(=O)Nc1ccc(C(=O)N/N=C/c2cccnc2)cc1	SR-BI HDL uptake inconclusive
O=C(Nc1ccc2c(c1)OCO2)c1cnn2cccnc12	AHR activator 107.5
CC(=O)Nc1cccc(NC(=O)c2oc3ccccc3c2C)c1	AHR activator 113.0 (no result: SR-BI uptake up, FXN GAA850 act, SR-BI HDL uptake)
O=C(Nc1nc2ccccc2[nH]1)c1cc(F)cc(F)c1	none
COCCn1c(C)cc(/C=N/NC(=O)c2cc3ccccc3cc2O)c1C	SR-BI HDL uptake 95.3
CC(C)(C)CC(=O)O/N=C(\N)c1ccccn1	none
COc1ccccc1CCn1c(N)cc(=O)[nH]c1=O	AHR activator 53
O=C1/C(=C/c2ccc(F)cc2)Oc2cc(OC(=O)N3CCOCC3)ccc21	none
CCCNc1nc(Cl)nc(NC(C)(C)C)n1	none
COc1ccc(C2=Nn3c(nnc3-c3ccccc3OC)SC2)cc1OC	none
C=CCn1c(O)c(C2=c3ccccc3=NC2=O)c2ccccc21	none
Cc1nn(-c2ccccc2)c(C)c1/C=N/NC(=O)c1cc(-c2ccccc2)n[nH]1	AHR activator 48
O=C(Nc1cccc2ncccc12)c1ccc([N+](=O)[O-])o1	none
O=C(CN1CCN(CC(=O)Nc2ccc(OCc3ccccc3)cc2)CC1)Nc1ccc(F)cc1	SR-BI uptake up 451
CC(=O)c1c(C)n([O-])c2ccc(C)cc2[n+]1=O	AHR activator 59.6
Cc1[nH]c2ccccc2c1/C=N/Nc1nc2ccccc2[nH]1	JMJD2C inh inconclusive, AHR activator 143
Cc1nc2c(c(C)nn2-c2ccccc2)c(C)c1CCC(=O)Nc1ccc(CN2CCCC2)cc1	none
Clc1ccc(/C=N/Nc2nc(Cl)nc3ccccc23)cc1	AHR activator 65.3 (no result: SR-BI uptake up, SR-BI HDL uptake)
Fc1cc(F)c2nc(Nc3nc4cc5c(cc4s3)OCO5)sc2c1	none
Cc1cccc(NC(=O)CSc2ccc(-c3cccnc3)nn2)c1	AHR activator 50.0
COc1ccc(CC(=O)Nc2ccc(-c3cn4ccc(C)cc4n3)cc2)cc1	SR-BI HDL uptake 83
COc1cc(C#Cc2c(-c3cncn3C)n(C)c3ccc(-c4ccc(OC)c(OC)c4)cc23)cc(OC)c1	AHR activator 68.5
CCN1C(=O)C(=Cc2cccc(OC)c2Oc2ccc([N+](=O)[O-])cc2[N+](=O)[O-])SC1=S	SR-BI HDL uptake 75
Cc1cc(C)n2nc(SCCC(=O)NCc3ccccc3)nc2n1	none
C[C@@H]1CN([C@@H](C)CO)C(=O)Cc2cc(NC(=O)Nc3ccc(F)cc3)ccc2O[C@@H]1CN(C)Cc1ccc(Cl)c(Cl)c1	SR-BI uptake up 93 (no result: JMJD2C inh)
O=C(Nc1nc2ccccc2[nH]1)c1cc2ccccc2o1	AHR activator 56
O=C(Cn1ncc2c3ccccc3n(Cc3ccccc3)c2c1=O)N1CCN(c2ccccn2)CC1	FXN GAA850 act 19
CC(C)(C)NC(=S)NNC(=O)c1ccncc1	SR-BI uptake up 185
CN(CC(=O)Nc1c(Cl)cccc1Cl)C(=O)Cc1ccc2c(c1)CCC2	none
O=c1cc(N2CCOCC2)[nH]c(=O)n1Cc1ccc(F)cc1	SR-BI uptake up 230.6
Cc1ccc(N(CC(O)CON=C2c3ccccc3-c3ccccc32)S(C)(=O)=O)cc1 (stereo not drawn)	JMJD2C inh inconclusive
COc1ccc(NC(=O)CSc2nnnn2Cc2ccccc2)cc1	none
Cc1ccc(NC(=O)c2cc([N+](=O)[O-])ccc2NCc2cccnc2)cc1Cl	AHR activator 50.8
Fc1ccc(/C=N/Nc2nc3ccccc3[nH]2)cc1F	AHR activator 49
Cc1ccc(C(=O)Nc2nc3ccc(S(C)(=O)=O)cc3s2)s1	none
Cc1ccc(NC(=O)c2ccc(Nc3c([N+](=O)[O-])cc([N+](=O)[O-])cc3[N+](=O)[O-])cc2)cc1	SR-BI HDL uptake 102.1
Cc1cc(C)c(C#N)c(SCC(=O)NC(C)(C)C)n1	none
COc1ccc(-c2nc(-c3ccc(Br)o3)no2)cc1OC	none
CCOC(=O)Cn1cc(Cl)c(=O)c(Cl)c1	none
Cc1cccc(N(C(=O)Cc2cccs2)C(C(=O)NC2CCCC2)c2ccncc2)c1 (stereo not drawn)	none (no result: SR-BI uptake up, SR-BI HDL uptake)
CCC1CCCN1Cn1cnc2c([nH]c3ccc(OC)cc32)c1=O (stereo not drawn)	none
COc1cc2c(cc1NC(=O)CSc1nnc(Cc3cccs3)n1C)oc1ccccc12	AHR activator 47
Cc1cccc(NC(=O)CSc2nnc(CNC(=O)c3ccc(S(=O)(=O)N(C)C)cc3)n2-c2ccccc2)c1	none
Cc1ccc(CN2CC(=O)N3[C@H]4c5cc(Cl)ccc5OC[C@@H]4[C@H](c4ccccc4)[C@]3(C)C2=O)cc1	none (no result: JMJD2C inh)
Cc1noc(C)c1NC(=O)Nc1cccc2c1O[C@H](CN(C)C(=O)Nc1ccc(C(F)(F)F)cc1)[C@@H](C)CN([C@H](C)CO)C2=O	SR-BI HDL uptake 79.5 (no result: JMJD2C inh)

Screening results deposited in PubChem by several laboratories.
